ERAP1 inh = blocks human ERAP1 aminopeptidase activity. recombinant ERAP1, Leu-AMC fluorescence, 60 min. inhibition, % at 10.7 µM. 340,000 tested, 0.15% active;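 active = mean replicate inhibition of at least 30%, or all replicates individually reaching that 30% level; inactive = mean below 30% and not every replicate reaching it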;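 note: 0% = neutral control wells and 100% = L-leucinethiol positive control wells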
PGC1a acetyl inh = modulators of PGC1a acetylation. U2OS PGC1a acetylation, AlphaScreen anti-acetyl-lysine; with virally co-expressed GCN5 acetyltransferase. inhibition, % at 15.6 µM. 350,000 tested, 0.17% active;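 active = every replicate shows inhibition of at least 40%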;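 note: 0% = neutral control wells and 100% = positive control wells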
SIRT5 inh = inhibitors of human sirtuin-5 desuccinylase; Q9NXA8; Purified SirT5, succinyl-peptide AMC, trypsin-coupled fluorescence; inhibition, % at 15 µM; 330,000 tested, 1.1% active; in the data active = inhibition above about 15%
Target sequence (Q9NXA8 whole entry, looked up): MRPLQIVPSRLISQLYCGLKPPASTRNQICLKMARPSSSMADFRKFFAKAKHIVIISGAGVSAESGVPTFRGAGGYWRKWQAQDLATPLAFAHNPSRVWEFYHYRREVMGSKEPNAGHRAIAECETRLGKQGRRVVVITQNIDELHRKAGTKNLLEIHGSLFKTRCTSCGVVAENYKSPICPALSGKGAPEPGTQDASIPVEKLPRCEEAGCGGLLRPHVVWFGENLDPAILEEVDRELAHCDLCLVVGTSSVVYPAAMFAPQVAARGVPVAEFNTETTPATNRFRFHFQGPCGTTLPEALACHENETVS
FN deposition inh = fibronectin deposition inhibition; AH1F fibroblasts, Alexa488-fibronectin deposition fluorescence, overnight; inhibition, % at 12.6 µM; 350,000 tested, 0.086% active;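 active = mean inhibition across replicates of 30% or more, regardless of how many single replicates reach that level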;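 note: positive control wells lacked labelled fibronectin entirely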
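material = AH1F fibroblast monolayer depositing Alexa488-labelled fibronectin into matrix | amount = 10000 AH1F cells/well | buffer or medium = DMEM plus 2% serum, read in PBS | incubation = 1 h cell adhesion before compound, then overnight fibronectin incubation | detection = fluorescence at 485 nm excitation, 525 nm emission | evaluation = percent inhibition as loss of matrix-bound fibronectin fluorescence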
FGF22 binding = shifts melting point of recombinant human FGF22. activity (Tm shift, normalised), % at 9.99 µM. Q9HCT0. AID 651658. recombinant FGF22 thermal shift, SYPRO orange fluorescence; percent of sucrose octasulfate shift, DMSO zero. 340,000 tested, 1.5% active;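 active = mean Tm shift, scaled 0 neutral to 100 positive control, at about 1.3% or above, every replicate too, limit read from the data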
Target sequence (Q9HCT0 whole entry, looked up): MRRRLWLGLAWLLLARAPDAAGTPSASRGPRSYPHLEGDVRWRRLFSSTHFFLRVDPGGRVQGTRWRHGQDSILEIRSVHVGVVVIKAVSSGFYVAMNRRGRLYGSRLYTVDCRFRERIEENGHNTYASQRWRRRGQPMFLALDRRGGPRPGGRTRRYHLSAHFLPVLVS
* hit, by the source's call; ? = inconclusive; / = no result shown; + = active, no number. In the library only some 2.2% were active in any assay of this set; here they are far more common.

SMILES | ERAP1 inh | PGC1a acetyl inh | SIRT5 inh | FN deposition inh | FGF22 binding
CNC[C@H]1Oc2ccc(NC(=O)Nc3ccc(OC)cc3)cc2CC(=O)N([C@H](C)CO)C[C@H]1C | 5.6 | -2.2 | 0.3 | / | 0.2
O=c1[nH]c2ccccc2c(O)c1SCCO | -2.4 | / | 17.7* | -24.3 | -0.1
COc1ccc(S(=O)(=O)N(C)C[C@@H]2Oc3c(NC(=O)c4ccncc4)cccc3C(=O)N([C@@H](C)CO)C[C@H]2C)cc1 | 0.6 | 5.8 | 16.5* | / | -0.4
COc1ccc(-c2oc3ncnc(NCCCN4CCOCC4)c3c2-c2ccc(OC)cc2)cc1 | / | 3.4 | / | + | /
O=C(C[C@H]1CC[C@@H]2[C@H](COC[C@H](O)CN2C(=O)c2ccc(F)cc2)O1)NCc1cccc(F)c1 | -1.3 | 2.7 | -5.2 | -0.5 | 0.7
COc1ccccc1-n1c(SCC(=O)O)nc2c(sc(=S)n2-c2ccc(C)c(C)c2)c1=O | -3.8 | / | 16.9* | 10.2 | 1.0
CO[C@@H]1CN(C)C(=O)c2cc(NS(=O)(=O)CC(F)(F)F)ccc2OC[C@H](C)N(C(=O)c2ccc3c(c2)OCO3)C[C@H]1C | -0.1 | -0.7 | / | -3.2 | -0.1
C[C@@H]1CN([C@@H](C)CO)C(=O)c2cccc(NC(=O)c3ccc(-c4nccs4)cc3)c2O[C@@H]1CN(C)C(=O)Nc1ccc(C(F)(F)F)cc1 | 0.1 | ? | 6.7 | 8.0 | 1.4*
COc1ccc(NC(=S)NNC(=O)c2cccnc2)cc1OC | -5.2 | 0.3 | 3.0 | -0.8 | 0.2
C[C@@H]1CN([C@@H](C)CO)C(=O)c2cc(NC(=O)c3ccccc3)ccc2O[C@@H](C)CCCCO[C@@H]1CN(C)C(=O)NC1CCCCC1 | / | 12.8 | / | 5.3 | -0.1
C=CCOc1ccc(C2NC(=S)NC(C)=C2C(=O)c2ccccc2)cc1OC (stereo not given) | / | / | / | 1.8 | /
Cc1ccc(-c2cn3c(n2)SCC3)cc1 | 7.4 | -2.6 | 3.8 | / | 0.1
COc1ccccc1S(=O)(=O)N[C@H]1C=C[C@H](CC(=O)N2CCN(C)CC2)O[C@H]1CO | 4.0 | 18.4 | 2.1 | / | -0.2
CN(C)c1ccc2cc(S(=O)(=O)O)cc(O)c2c1 | 8.0 | 0.4 | 21.9* | 0.6 | -0.8
CC(C)NC(=O)Nc1ccc2c(c1)C(=O)N([C@@H](C)CO)C[C@H](C)[C@@H](CN(C)C(=O)Nc1ccc3c(c1)OCO3)OCCCC[C@@H](C)O2 | 2.4 | -7.4 | -3.6 | -3.9 | -0.2
C[C@H]1CN([C@@H](C)CO)C(=O)c2cccc(NC(=O)c3ccc(-c4nccs4)cc3)c2O[C@H]1CN(C)S(C)(=O)=O | 0.2 | -1.9 | 16.7* | / | -0.1
O=C(C[C@@H]1CC[C@@H](NC(=O)C2CCOCC2)[C@H](CO)O1)NCc1ccncc1 | 1.2 | 3.9 | 1.0 | / | /
Nn1c(SCc2cccc(Oc3ccccc3)c2)nnc1C(F)(F)F | -4.4 | -1.3 | 1.2 | -5.2 | 43.0*
O=C(CCCn1c(=S)[nH]c2cc3c(cc2c1=O)OCO3)NCCc1ccc(Cl)cc1 | -1.4 | -6.9 | / | -2.5 | 43.3*
O=C(Cc1cccc(NC(=O)C2CCCN(C(=O)C3CCCC3)C2)c1)Nc1cccc(C(=O)N2CCOCC2)c1 (stereo not given) | 0.5 | -4.8 | 19.1* | 2.5 | -0.3
CC(C)CC#Cc1ccc([C@@H]2[C@@H](CO)N3C(=O)CN(C(=O)c4ccccn4)C[C@@H]23)cc1 | 3.1 | -0.8 | -1.8 | -3.9 | /
C[C@@H]1CCCCO[C@@H](CN(C)C(=O)c2ccncc2)[C@@H](C)CN([C@H](C)CO)C(=O)c2cc(NC(=O)NC3CCCCC3)ccc2O1 | / | -0.9 | / | / | -0.1
Cc1ccc(C(=O)NCCC(=O)N2CCC3(CC2)NCCc2[nH]cnc23)cc1C | -1.1 | 8.7 | 27.8* | 3.6 | -0.2
O=C1CNC[C@H]2[C@@H](c3ccc(C4=CCCC4)cc3)[C@H](CO)N12 | -0.1 | 4.1 | 21.3* | -3.2 | /
Cc1ccc(S(=O)(=O)N(C)c2ccc(OCC(=O)Nc3ccc(S(C)(=O)=O)cc3)cc2)cc1 | 0.0 | -1.9 | -1.0 | 2.8 | -0.2
SMILES | ERAP1 inh | PGC1a acetyl inh | SIRT5 inh | FN deposition inh | FGF22 binding
Cc1cc(C)nc(NC(=S)Nc2ccc(Br)cc2Cl)c1 | 4.4 | 8.4 | 3.2 | -24.6 | 43.0*
CCN1[C@@H]2Cn3c(ccc(-c4ccccc4F)c3=O)[C@H]1[C@@H](C(=O)NCc1ccc(F)cc1)[C@@H]2CO | -3.6 | / | -1.8 | / | 0.1
CCOC(=O)c1c[nH]c2nc(C)ccc2c1=O | -0.4 | 11.7 | -6.4 | -6.6 | 43.1*
CC#CC[N+](C)(C)CCCCCCCCCCCC | 42.4* | / | 2.6 | 8.5 | 0.2
O=C(CSc1nnc(-c2cccs2)o1)c1cccs1 | -1.7 | -7.4 | -8.9 | / | 0.1
COCC(=O)N1[C@H](CO)[C@H]2c3ccccc3N(C(=O)Nc3cc(F)ccc3F)C[C@H]21 | -1.1 | -9.9 | -1.1 | / | 0.2
Cc1cc(C)n(-c2ccc(C(=O)Nc3cccnc3Cl)cc2)n1 | -0.8 | / | 1.2 | 1.0 | 43.1*
Cc1noc(C)c1S(=O)(=O)Nc1ccc2c(c1)CC(=O)N([C@@H](C)CO)C[C@H](C)[C@H](CN(C)S(=O)(=O)c1c(C)noc1C)O2 | -2.0 | 5.7 | 7.6 | / | -0.5
O=C(O)c1ccccc1Nc1ccccc1C(=O)O | 1.5 | 1.1 | 0.6 | / | 0.0
O=C(Nc1ccc(F)cc1F)c1cc2nc3c(c(C(F)(F)F)n2n1)CCCC3 | / | / | / | 2.1 | /
O=C(N[C@@H]1CC[C@H](CCn2cc(Cc3ccccc3)nn2)O[C@@H]1CO)c1cnccn1 | / | -2.4 | / | / | 0.0
C[C@@H]1CN([C@@H](C)CO)C(=O)c2cccc(NC(=O)c3nc4ccccc4s3)c2O[C@@H]1CN(C)Cc1ccc(C(F)(F)F)cc1 | 0.1 | 23.8 | 18.3* | 0.8 | 0.3
CCNC(=O)[C@H]1[C@H](CO)[C@H]2Cn3c(ccc(-c4ccccc4F)c3=O)[C@H]2N1CC | 0.2 | / | -0.9 | / | 0.1
O=C(O)CCN(Cc1ccccc1)S(=O)(=O)c1ccc(Cl)cc1F | -0.9 | 6.9 | 0.3 | -0.3 | 43.7*
Cc1ccc(-c2c[n+](Cc3ccc(Cl)cc3)c3n2CCC3)cc1 | 1.7 | / | 39.6* | -8.8 | 0.2
COc1ccccc1NC(=O)NCc1ccco1 | 1.3 | 2.1 | 6.4 | 0.8 | 0.0
CSc1nnc(-c2cccs2)n1C | 3.8 | -4.4 | -1.0 | -0.8 | 43.0*
CC1CCC(C(C)C)C(OC(=O)Cn2c(-c3ccc(Cl)cc3)[n+](C)c3ccccc32)C1 (stereo not given) | 31.0* | 1.8 | -0.4 | -6.8 | 0.1
CCC(=O)Nc1ccc2c(c1)OC[C@H](C)N(C(=O)NC(C)C)C[C@H](C)[C@H](OC)CN(C)C2=O | 0.2 | 5.9 | -0.6 | -5.0 | -0.2
Cc1ccc(S(=O)(=O)NNC(=O)C23CCC(CC2)C3)cc1 | 4.0 | 0.3 | / | 23.7 | 42.9*
